Measurements reported in ChEMBL document CHEMBL6134787, “Fexinidazole optimization: enhancing anti-leishmanial profile, metabolic stability and hERG safety” (RSC Med Chem, 2024).

Key:
[1] = Metabolic stability in rat liver microsome assessed as compound remaining at 20 uM measured after 32 mins in presence of NADP and GSH by HPLC analysis; type: ADME; conditions: liver microsomes, read-out: Stability
Method in brief: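 Rat liver microsomes (final 2 mg/mL) in 50 mM phosphate pH 7.4 with 0.3 mM NADP+, 5.3 mM glucose-6-phosphate, G6PDH, 10 mM MgCl2 and 5 mM EDTA. 20 μM compound added at 37 °C. Aliquots at 0, 16 and 32 min were quenched in ice-cold acetonitrile and centrifuged. HPLC peak area at 254/280 nm was expressed relative to 0 min.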

Leishmania major = assay: Antileishmanial activity against wild type Leishmania major FV1 promastigotes […] assessed as inhibition of parasite growth incubated for 72 hrs by automatic microtiter plate reader analysis; type: functional, organism-based
Method in brief: (§1)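 Promastigotes were grown in Schneider's medium (4 mM glutamine, gentamicin, 10% heat-inactivated FBS, pH 6.9, 27 °C). Cells were seeded at 1.5 × 10^5/well and exposed to a concentration series for 72 h at 27 °C.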

[2] = Cytotoxicity against mouse L929 cells assessed as inhibition of cell growth incubated for 72 hrs by MTS assay; type: toxicity, cell-based
Method in brief: (§2)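 Cells in DMEM + 10% heat-inactivated FBS with penicillin/streptomycin at 37 °C, 5% CO2. They were seeded at 1 × 10^4/well and incubated with a concentration series for 72 h at 37 °C. Viability was read by MTS/PMS assay at 490 nm and IC50 derived.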

[3] = Metabolic stability in rat liver S9 fraction assessed as compound remaining at 20 uM measured after 32 mins in presence of NADP and GSH by HPLC analysis; type: ADME, subcellular; conditions: read-out: Stability
Method in brief: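 Rat liver S9 (final 4 mg/mL) in 50 mM phosphate pH 7.4 with NADPH-regenerating system (0.3 mM NADP+, 5.3 mM glucose-6-phosphate, G6PDH), 10 mM MgCl2 and 5 mM EDTA. Pre-warmed 10 min at 37 °C, then 20 μM compound and 5.5 μM GSH added. Samples taken at 0, 16 and 32 min were quenched in ice-cold acetonitrile. HPLC (254/280 nm) peak area was expressed relative to 0 min.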

Leishmania braziliensis [4] = assay: Antileishmanial activity against wild type Leishmania braziliensis UA847 promastigotes […] assessed as inhibition of parasite growth incubated for 72 hrs by automatic microtiter plate reader analysis; type: functional, organism-based; method in brief: as §1
Leishmania amazonensis [5] = assay: Antileishmanial activity against wild type Leishmania amazonensis LV78 promastigotes […] assessed as inhibition of parasite growth incubated for 72 hrs by automatic microtiter plate reader analysis; type: functional, organism-based; method in brief: as §1
RAW264.7 = assay: Cytotoxicity against mouse RAW264.7 cells assessed as inhibition of cell growth incubated for 72 hrs by MTS assay; type: functional, cell-based; conditions: RAW264.7, 72 h; method in brief: as §2
Leishmania donovani [6] = assay: Antileishmanial activity against miltefosine resistant Leishmania donovani HU3MILR40 promastigotes […] assessed as inhibition of parasite growth incubated for 72 hrs by automatic microtiter plate reader analysis; type: functional, organism-based
Method in brief: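 Promastigote (free parasite) assay: Schneider's Drosophila medium with 4 mM glutamine, 25 μg mL−1 gentamicin, 10% heat-inactivated FBS, pH 6.9, 27 °C. 1.5 × 10^5 promastigotes per well exposed to a concentration series for 72 h at 27 °C.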

[7] = target: T1, Voltage-gated inwardly rectifying potassium channel KCNH2 (Homo sapiens, UniProt Q12809); assay: Inhibition of human ERG stably overexpressed in HEK293 cells incubated for 30 mins by FLIPR assay; type: toxicity, cell-based; conditions: human, hek293, 0.5 h; time 30 min
Leishmania donovani [8] = assay: Antileishmanial activity against wild type Leishmania donovani HU3 promastigotes […] assessed as inhibition of parasite growth incubated for 72 hrs by automatic microtiter plate reader analysis; type: functional, organism-based
hERG (KCNH2) [9] = target: T2, hERG (KCNH2) (Homo sapiens, UniProt Q12809); assay: Inhibition of human ERG stably overexpressed in HEK293 cells assessed as remaining activity at 25 uM incubated for 30 mins by FLIPR assay; type: toxicity, cell-based; conditions: HEK293 cells stably overexpressing hERG, read-out: Activity
Method in brief: (§3)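 HEK-293 cells stably expressing hERG, seeded at 60 000/well and grown 24 h. Compounds were added in DMSO (final 0.5%) and incubated 30 min in the dark. After 20 s baseline, Tl+ stimulus (3 mM) was added and fluorescence (ex 485/em 535 nm) recorded for 2.5 min.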

[10] = Hepatotoxicity against mouse TAMH cells assessed as cell viability at 7.8 to 125 uM incubated for 24 to 48 hrs by MTT assay; type: toxicity, cell-based; conditions: dose lower 7.8 µM, time lower 24 hrs, dose upper 125 µM, time upper 48 hrs, read-out: Activity
Method in brief: (§4)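 TAMH mouse liver cells in FCS-free DMEM/F12 with 5% PANEXIN NTA, 10 mM nicotinamide and gentamicin. Seeded at 20 000/well and attached 24 h at 37 °C, 5% CO2. DMSO-diluted compounds were applied for 24 or 48 h. MTT was added for 4 h, formazan dissolved in DMSO and A570 read. Viability was background-corrected and expressed relative to DMSO controls; mean ± SD, ≥3 experiments.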

[11] = Hepatotoxicity against mouse TAMH cells assessed as cell viability at 125 uM incubated for 48 hrs by MTT assay; type: toxicity, cell-based; method in brief: as §4
[12] = Hepatotoxicity against human HepG2 cells assessed as cell viability at 125 uM incubated for 48 hrs by MTT assay; type: toxicity, cell-based; conditions: hepg2, 48 h, 125 µM
Method in brief: (§5)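 HEP-G2 cells in RPMI 1640 + 10% heat-inactivated FBS, penicillin/streptomycin. Seeded at 15 000/well and attached 24 h at 37 °C, 5% CO2. Compounds were serially diluted in DMSO, with 24 or 48 h exposure. MTT (2.5 mg/mL solution) was added for 4 h, formazan dissolved in DMSO and A570 read. Viability was background-corrected against DMSO-treated cell controls; mean ± SD, ≥3 experiments.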

[13] = target: T1, Voltage-gated inwardly rectifying potassium channel KCNH2; assay: (§6) Inhibition of human ERG stably overexpressed in HEK293 cells at 100 uM incubated for 30 mins by FLIPR assay; type: toxicity, cell-based; conditions: hek293, 0.5 h, 100 µM; method in brief: as §3
hERG (KCNH2) [14] = target: T2, hERG (KCNH2); assay: as §6; type: toxicity, cell-based; conditions: HEK293 cells stably overexpressing hERG; method in brief: as §3
hERG (KCNH2) [15] = target: T2, hERG (KCNH2); assay: (§7) Inhibition of human ERG stably overexpressed in HEK293 cells assessed as remaining activity at 6 uM incubated for 30 mins by FLIPR assay; type: toxicity, cell-based; conditions: HEK293 cells stably overexpressing hERG, read-out: Activity; method in brief: as §3
Leishmania donovani [16] = assay: Antileishmanial activity against miltefosine resistant Leishmania donovani HU3MILR40 amastigotes infected in mouse peritoneal macrophage assessed as inhibition of parasite growth incubated for 72 hrs by giemsa staining based analysis; type: functional, organism-based
Method in brief: (§8)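 Mouse peritoneal macrophages in DMEM + 10% heat-inactivated FBS, penicillin/streptomycin; 1 × 10^5 cells per well on coverslips, adhered overnight at 37 °C, 5% CO2, non-adherent cells washed off. Infected overnight with late-log promastigotes at parasite:macrophage 40:1. Compound exposure 72 h at 37 °C; Giemsa stain, amastigotes per 100 macrophages counted, IC50 derived; means ± SD of 3–4 independent experiments.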

Leishmania braziliensis [17] = assay: Antileishmanial activity against wild type Leishmania braziliensis UA847 amastigotes infected in mouse peritoneal macrophage assessed as inhibition of parasite growth incubated for 72 hrs by giemsa staining based analysis; type: functional, organism-based
Method in brief: (§9)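 Mouse peritoneal macrophages (1 × 10^5/well on coverslips, DMEM + 10% heat-inactivated FBS, penicillin/streptomycin) adhered overnight at 37 °C, 5% CO2. They were infected overnight with late-log promastigotes at a 20:1 parasite:macrophage ratio. Cells were then treated with compound for 72 h at 37 °C and Giemsa-stained. Amastigotes per 100 macrophages were counted to derive IC50; mean ± SD of 3–4 independent experiments.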

Leishmania donovani [18] = assay: Antileishmanial activity against wild type Leishmania donovani HU3 amastigotes infected in mouse peritoneal macrophage assessed as inhibition of parasite growth incubated for 72 hrs by giemsa staining based analysis; type: functional, organism-based; method in brief: as §8
[19] = Selectivity ratio of IC50 for cytotoxicity against mouse peritoneal macrophage assessed as inhibition of cell growth to IC50 for antileishmanial activity against miltefosine resistant Leishmania donovani HU3MILR40 amastigotes infected in mouse peritoneal macrophage assessed as inhibition of parasite growth; type: toxicity, cell-based; conditions: peritoneal macrophages, read-out: Ratio IC50
Leishmania amazonensis [20] = assay: Antileishmanial activity against wild type Leishmania amazonensis LV78 amastigotes infected in mouse peritoneal macrophage assessed as inhibition of parasite growth incubated for 72 hrs by giemsa staining based analysis; type: functional, organism-based; method in brief: as §9
[21] = Cytotoxicity against mouse peritoneal macrophage assessed as inhibition of cell growth incubated for 72 hrs by giemsa staining based analysis; type: toxicity; conditions: peritoneal macrophages
[22] = target: T1, Voltage-gated inwardly rectifying potassium channel KCNH2; assay: as §7; type: toxicity, cell-based; conditions: hek293, 0.5 h, 6 µM; method in brief: as §3
[23] = Hepatotoxicity against mouse TAMH cells assessed as reduction in cell viability at 125 uM incubated for 24 hrs by MTT assay; type: toxicity, cell-based; method in brief: as §4
[24] = Hepatotoxicity against human HepG2 cells assessed as reduction in cell viability at 125 uM incubated for 24 hrs by MTT assay; type: toxicity, cell-based; conditions: hepg2, 24 h; method in brief: as §5

T1 sequence (Q12809 whole entry): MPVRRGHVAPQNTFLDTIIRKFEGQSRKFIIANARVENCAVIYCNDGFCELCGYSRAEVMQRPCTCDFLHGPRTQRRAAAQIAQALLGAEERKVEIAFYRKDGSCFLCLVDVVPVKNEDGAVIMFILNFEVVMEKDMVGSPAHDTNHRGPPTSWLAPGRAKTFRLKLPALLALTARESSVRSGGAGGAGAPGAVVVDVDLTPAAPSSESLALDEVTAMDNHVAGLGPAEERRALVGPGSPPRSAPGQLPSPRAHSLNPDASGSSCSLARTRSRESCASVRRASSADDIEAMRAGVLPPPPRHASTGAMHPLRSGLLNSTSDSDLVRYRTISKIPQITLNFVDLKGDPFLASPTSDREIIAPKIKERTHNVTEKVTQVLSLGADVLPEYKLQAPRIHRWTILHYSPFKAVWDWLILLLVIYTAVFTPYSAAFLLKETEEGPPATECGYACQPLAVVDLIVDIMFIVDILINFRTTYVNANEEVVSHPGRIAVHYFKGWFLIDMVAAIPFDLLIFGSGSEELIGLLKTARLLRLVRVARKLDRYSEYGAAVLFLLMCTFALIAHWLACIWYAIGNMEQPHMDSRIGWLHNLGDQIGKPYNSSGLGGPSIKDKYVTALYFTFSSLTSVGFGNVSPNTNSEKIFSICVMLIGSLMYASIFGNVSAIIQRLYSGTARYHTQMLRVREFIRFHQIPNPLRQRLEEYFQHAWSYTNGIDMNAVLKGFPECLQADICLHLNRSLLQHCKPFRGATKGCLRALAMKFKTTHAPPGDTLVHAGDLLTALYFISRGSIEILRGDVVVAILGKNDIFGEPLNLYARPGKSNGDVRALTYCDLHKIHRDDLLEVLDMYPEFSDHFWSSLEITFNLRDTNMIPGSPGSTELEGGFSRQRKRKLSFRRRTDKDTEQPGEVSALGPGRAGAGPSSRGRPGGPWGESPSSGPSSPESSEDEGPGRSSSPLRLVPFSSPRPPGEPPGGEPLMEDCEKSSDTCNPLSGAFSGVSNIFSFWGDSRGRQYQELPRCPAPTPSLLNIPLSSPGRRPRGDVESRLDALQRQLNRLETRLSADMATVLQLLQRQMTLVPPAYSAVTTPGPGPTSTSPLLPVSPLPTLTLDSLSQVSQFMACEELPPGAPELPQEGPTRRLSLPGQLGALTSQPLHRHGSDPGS
T2 sequence (Q12809 whole entry): as above

## CSc1ccc(OCc2nccn2C)cc1
[1]
  remaining at 32 min, 20 µM: 100%
Leishmania major
  IC50: > 20 µM
[2]
  IC50 at 72 h: > 100 µM
[3]
  remaining at 32 min, 20 µM: 100%
Leishmania braziliensis [4]
  IC50: > 20 µM
Leishmania amazonensis [5]
  IC50: > 20 µM
RAW264.7
  IC50: > 91.1 µM
Leishmania donovani [6]
  IC50: > 20 µM
[7]
  IC25: 34.5 µM
Leishmania donovani [8]
  IC50: > 20 µM
hERG (KCNH2) [9]
  activity at 0.5 h, 25 µM: 83%
[10]
  viability at up to 125 µM: > 50%

## Cn1c([N+](=O)[O-])cnc1COc1ccc([S+](C)[O-])cc1 (stereo not given) [FEXINIDAZOLE SULFOXIDE]
[11]
  Activity: Non-toxic
[1]
  remaining at 32 min, 20 µM: 100%
Leishmania major
  IC50: 1.4 µM
[2]
  IC50 at 72 h: > 100 µM
[12]
  Activity: Non-toxic
[3]
  remaining at 32 min, 20 µM: 100%
Leishmania braziliensis [4]
  IC50: 4.3 µM
Leishmania amazonensis [5]
  IC50: 7.8 µM
RAW264.7
  IC50: > 100 µM
Leishmania donovani [6]
  IC50: 4.3 µM
[7]
  IC25: > 100 µM
Leishmania donovani [8]
  IC50: 3.4 µM
[13]
  inhibition (INH): Not_active
[10]
  viability at up to 125 µM: > 50%

## CSc1ccc(CCc2ncc([N+](=O)[O-])n2CCO)cc1
[1]
  remaining at 32 min, 20 µM: 20.5%
Leishmania major
  IC50: > 20 µM
[2]
  IC50 at 72 h: > 100 µM
[3]
  remaining at 32 min, 20 µM: 76.8%
Leishmania braziliensis [4]
  IC50: > 20 µM
Leishmania amazonensis [5]
  IC50: > 20 µM
RAW264.7
  IC50: > 100 µM
Leishmania donovani [6]
  IC50: > 20 µM
[7]
  IC25: 6 µM
Leishmania donovani [8]
  IC50: > 20 µM
hERG (KCNH2) [14]
  inhibition at 0.5 h, 100 µM: 100%
[10]
  viability at up to 125 µM: > 50%

## CSc1ccc(OC[C@H]2Cn3cc([N+](=O)[O-])nc3O2)cc1
hERG (KCNH2) [15]
  activity at 0.5 h, 6 µM: 46%
[1]
  remaining at 32 min, 20 µM: 64.7%
Leishmania major
  IC50: 5.7 µM
Leishmania donovani [16]
  IC50: 0.6 µM
Leishmania braziliensis [17]
  IC50: 1 µM
Leishmania donovani [18]
  IC50: 0.4 µM
[2]
  IC50 at 72 h: > 100 µM
[3]
  remaining at 32 min, 20 µM: 92.1%
Leishmania braziliensis [4]
  IC50: 1.4 µM
Leishmania amazonensis [5]
  IC50: 1.9 µM
[19]
  selectivity ratio: > 143
Leishmania amazonensis [20]
  IC50: 0.7 µM
[21]
  IC50 at 72 h: > 86 µM
RAW264.7
  IC50: > 95.3 µM
Leishmania donovani [6]
  IC50: 0.4 µM
[7]
  IC25: 3.1 µM
Leishmania donovani [8]
  IC50: 1.1 µM
[10]
  viability at up to 125 µM: > 50%

## C[S+]([O-])c1ccc(OCC2Cn3cc([N+](=O)[O-])nc3O2)cc1 (racemic)
[22]
  inhibition (INH): Not_active
[23]
  Activity: 58%
[1]
  remaining at 32 min, 20 µM: 100%
Leishmania major
  IC50: > 20 µM
[2]
  IC50 at 72 h: > 100 µM
[3]
  remaining at 32 min, 20 µM: 100%
Leishmania braziliensis [4]
  IC50: > 20 µM
[24]
  Activity: 40.8%
Leishmania amazonensis [5]
  IC50: > 20 µM
RAW264.7
  IC50: > 100 µM
Leishmania donovani [6]
  IC50: 7.1 µM
[7]
  IC25: 30.1 µM
Leishmania donovani [8]
  IC50: 10.2 µM
[10]
  viability at up to 125 µM: 56%
